Source: ChEMBL document CHEMBL2440078, “Synthesis and biological evaluation of novel C-aryl d-glucofuranosides as sodium-dependent glucose co-transporter 2 inhibitors” (Bioorg Med Chem, 2013)

Biological target: T1, Sodium/glucose cotransporter 2 (Homo sapiens, UniProt P31639)
T1 sequence (P31639 whole entry): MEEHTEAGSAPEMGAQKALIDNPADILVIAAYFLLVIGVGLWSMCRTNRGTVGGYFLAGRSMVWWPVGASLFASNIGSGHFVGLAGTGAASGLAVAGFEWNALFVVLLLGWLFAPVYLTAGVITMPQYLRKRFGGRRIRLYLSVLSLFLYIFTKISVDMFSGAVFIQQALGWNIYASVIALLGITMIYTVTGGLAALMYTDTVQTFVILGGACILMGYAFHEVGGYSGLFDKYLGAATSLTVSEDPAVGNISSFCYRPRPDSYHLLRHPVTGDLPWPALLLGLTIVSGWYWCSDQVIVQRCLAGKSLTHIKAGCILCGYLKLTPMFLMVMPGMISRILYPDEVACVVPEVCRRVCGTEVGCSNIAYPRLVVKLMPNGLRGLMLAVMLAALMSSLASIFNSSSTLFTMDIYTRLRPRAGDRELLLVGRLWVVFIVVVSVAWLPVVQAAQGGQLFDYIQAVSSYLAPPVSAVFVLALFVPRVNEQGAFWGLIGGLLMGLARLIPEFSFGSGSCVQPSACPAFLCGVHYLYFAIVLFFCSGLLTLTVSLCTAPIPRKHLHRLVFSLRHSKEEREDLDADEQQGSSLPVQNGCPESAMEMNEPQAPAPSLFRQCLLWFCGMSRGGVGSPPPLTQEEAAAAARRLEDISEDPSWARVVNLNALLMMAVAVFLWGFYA
Test: Inhibition of human SGLT2 expressed in CHO-K1 cells assessed as inhibition of [14C]-AMG uptake up to 120 mins by scintillation counting method
Assay type: cell-based
How it was run: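 Uptake of 3 µM [¹⁴C]-AMG ± inhibitor at 37 °C, stopped with ice-cold KRH. Cells lysed in 0.1% SDS 24 h, then counted. Inhibition vs DMSO-only wells. EC₅₀ from sigmoidal fit, mean of ≥3 determinations.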

| Compound | EC50 [µM] |
| --- | --- |
| CCc1ccc(Cc2cc([C@@H]3O[C@H]([C@H](O)CO)[C@H](O)[C@H]3O)c(OC)cc2Cl)cc1 | 0.62 |
| COc1cccc(Cc2cc([C@@H]3O[C@H]([C@H](O)CO)[C@H](O)[C@H]3O)ccc2Cl)c1 | > 50 |
| CCc1ccc(Cc2cc([C@@H]3O[C@H]([C@H](O)CO)[C@H](O)[C@H]3O)ccc2C)cc1 | 2.5 |
| OC[C@@H](O)[C@H]1O[C@@H](c2ccc(Cl)c(Cc3ccc(F)cc3)c2)[C@H](O)[C@H]1O | > 50 |
| CSc1ccc(Cc2cc([C@@H]3O[C@H]([C@H](O)CO)[C@H](O)[C@H]3O)ccc2Cl)cc1 | 3.7 |
| COc1ccc(Cc2cc([C@@H]3O[C@H]([C@H](O)CO)[C@H](O)[C@H]3O)ccc2Cl)cc1 | 35 |
| CCOc1ccc(Cc2cc([C@@H]3O[C@H]([C@H](O)CO)[C@H](O)[C@H]3O)c(OC)cc2Cl)cc1 | 46 |
| COc1ccc2cc(Cc3cc([C@@H]4O[C@H]([C@H](O)CO)[C@H](O)[C@H]4O)ccc3Cl)ccc2c1 | 5.1 |
| OC[C@@H](O)[C@H]1O[C@@H](c2ccc(Cl)c(Cc3ccc(Oc4ccccc4)cc3)c2)[C@H](O)[C@H]1O | > 50 |
| Cc1ccc([C@@H]2O[C@H]([C@H](O)CO)[C@H](O)[C@H]2O)cc1Cc1ccc(C(C)C)cc1 | 11 |

Results, then the compound that gave them:

| EC50 [µM] | Compound |
| --- | --- |
| > 50 | OC[C@@H](O)[C@H]1O[C@@H](c2ccc(Cl)c(Cc3ccc4c(c3)OCO4)c2)[C@H](O)[C@H]1O |
| 34 | CCOc1ccc(Cc2cc([C@@H]3O[C@H]([C@H](O)CO)[C@H](O)[C@H]3O)ccc2C)cc1 |
| > 50 | COc1ccccc1Cc1cc([C@@H]2O[C@H]([C@H](O)CO)[C@H](O)[C@H]2O)ccc1Cl |
| 21 | COc1cc(Cl)c(Cc2ccc(C(C)C)cc2)cc1[C@@H]1O[C@H]([C@H](O)CO)[C@H](O)[C@H]1O |
| 33 | CC(C)c1ccc(Cc2cc([C@@H]3O[C@H]([C@H](O)CO)[C@H](O)[C@H]3O)ccc2Cl)cc1 |
| > 50 | CCOc1ccc(Cc2cc([C@@H]3O[C@H]([C@H](O)CO)[C@H](O)[C@H]3O)ccc2Cl)cc1 |
